Results as given in ChEMBL document CHEMBL4732057, “Design, synthesis and biological evaluation of second-generation benzoylpiperidine derivatives as reversible monoacylglycerol lipase (MAGL) inhibitors” (Eur J Med Chem, 2021).
Activity calls are given as the source filed them. The calls are words filed in the database; no cut-off is given here.

Columns and labels:
[1] = molecular target: T1, Monoglyceride lipase (Homo sapiens, UniProt Q99685); experiment: Inhibition of MAGL in human U937 cells assessed as reduction in [3H]glycerol formation using [1,2,3-3H]2-OG as substrate incubated for 15 mins by liquid scintillation spectroscopy; type: cell-based, U-937
T1 sequence (Q99685 whole entry): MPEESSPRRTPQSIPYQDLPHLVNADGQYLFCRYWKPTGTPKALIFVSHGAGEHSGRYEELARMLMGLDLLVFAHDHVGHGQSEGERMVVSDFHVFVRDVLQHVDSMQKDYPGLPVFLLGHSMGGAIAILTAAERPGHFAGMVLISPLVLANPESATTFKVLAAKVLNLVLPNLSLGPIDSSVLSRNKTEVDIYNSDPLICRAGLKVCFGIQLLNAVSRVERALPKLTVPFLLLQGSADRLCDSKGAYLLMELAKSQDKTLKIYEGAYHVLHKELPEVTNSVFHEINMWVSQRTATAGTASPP
Outline: (§1)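 Intact U937 cells (1.0 × 10^6) in Tris-HCl 10 mM, EDTA 1 mM, 0.1% BSA, pH 8, given compound at 37 °C. Then 15 min at 37 °C with shaking. MAGL: 10 µM 2-OG plus 0.5 nM [3H]2-OG. FAAH: 1 µM AEA plus 2 nM [3H]AEA. Aqueous-phase tritium counted; three experiments in triplicate.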

[2] = tested on: OVCAR-3; experiment: Antiproliferative activity against human OVCAR3 cells as reduction in cell growth measured after 96 hrs by Celltiter-glo luminescent assay; type: functional, cell-based; settings: OVCAR-3, 96 h
Outline: (§2)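 Cell lines kept at 37 °C, 5% CO2; 5 × 10^2 cells per well, compound added the day after seeding at 200 to 0.02 µM. Viability read after 96 h by CellTiter-Glo luminescence. IC50 from logistic dose-response curves, in triplicate; error bars are SD.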

[3] = tested on: Caov-3 cell line; experiment: Antiproliferative activity against human CAOV3 cells as reduction in cell growth measured after 96 hrs by Celltiter-glo luminescent assay; type: functional, cell-based; settings: Caov-3, 96 h; outline: as §2
[4] = molecular target: T2, Fatty-acid amide hydrolase 1 (Homo sapiens, UniProt O00519); experiment: Inhibition of FAAH in human U937 cells assessed as reduction in [3H]ethanolamine formation using [ethanolamine-1-3H]AEA as substrate incubated for 15 mins by liquid scintillation spectroscopy; type: cell-based, U-937; outline: as §1
T2 sequence (O00519 whole entry): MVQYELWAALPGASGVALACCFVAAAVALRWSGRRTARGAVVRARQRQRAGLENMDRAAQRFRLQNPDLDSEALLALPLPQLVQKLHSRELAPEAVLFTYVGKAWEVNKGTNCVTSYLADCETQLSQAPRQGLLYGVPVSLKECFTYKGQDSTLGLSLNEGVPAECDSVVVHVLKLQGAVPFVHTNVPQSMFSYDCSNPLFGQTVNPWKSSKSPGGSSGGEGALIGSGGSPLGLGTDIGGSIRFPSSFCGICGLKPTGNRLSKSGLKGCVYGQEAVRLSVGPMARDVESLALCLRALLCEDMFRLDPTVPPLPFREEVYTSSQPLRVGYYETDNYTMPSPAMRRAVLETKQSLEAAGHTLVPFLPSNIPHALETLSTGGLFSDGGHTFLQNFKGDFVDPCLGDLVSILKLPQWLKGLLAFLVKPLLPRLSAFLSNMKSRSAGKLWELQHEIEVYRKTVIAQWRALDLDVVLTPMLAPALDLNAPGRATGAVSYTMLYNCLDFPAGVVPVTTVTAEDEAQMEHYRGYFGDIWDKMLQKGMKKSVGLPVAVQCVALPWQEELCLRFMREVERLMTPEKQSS

[5] = molecular target: T3, Monoacylglycerol lipase ABHD6 (Mus musculus) (UniProt Q8R2Y0); experiment: Inhibition of ABHD6 in mouse brain membrane up to 30 uM preincubated for 25 mins followed by TAMRA-FP labeling addition and measured after 5 mins by competitive ABPP based analysis; type: cell membranes; settings: dose microM <=30, time 30.0 min
T3 sequence (whole entry): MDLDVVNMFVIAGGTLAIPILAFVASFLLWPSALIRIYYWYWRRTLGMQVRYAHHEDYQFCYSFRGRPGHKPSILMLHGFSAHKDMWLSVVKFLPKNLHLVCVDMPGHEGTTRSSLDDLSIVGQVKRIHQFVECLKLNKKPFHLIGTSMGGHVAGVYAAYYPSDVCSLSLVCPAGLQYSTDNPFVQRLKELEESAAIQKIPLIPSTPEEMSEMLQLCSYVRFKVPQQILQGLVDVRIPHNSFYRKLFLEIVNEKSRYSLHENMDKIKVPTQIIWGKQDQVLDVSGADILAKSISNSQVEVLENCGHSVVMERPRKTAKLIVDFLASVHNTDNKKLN
Outline: (§3)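 Mouse brain membranes, 4 mg/mL in PBS, preincubated 25 min at 25 °C with compound at 10 µM or a range of concentrations. Labelled 5 min with TAMRA-FP at 125 nM final. Proteins resolved on 11% SDS-PAGE and scanned for fluorescence.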

[6] = molecular target: Cannabinoid receptor 1 (Homo sapiens, UniProt P21554); experiment: Displacement of [3H]CP55940 from human CB1 receptor incubated for 90 mins by radioligand binding assay
Sequence of Cannabinoid receptor 1 (P21554 whole entry): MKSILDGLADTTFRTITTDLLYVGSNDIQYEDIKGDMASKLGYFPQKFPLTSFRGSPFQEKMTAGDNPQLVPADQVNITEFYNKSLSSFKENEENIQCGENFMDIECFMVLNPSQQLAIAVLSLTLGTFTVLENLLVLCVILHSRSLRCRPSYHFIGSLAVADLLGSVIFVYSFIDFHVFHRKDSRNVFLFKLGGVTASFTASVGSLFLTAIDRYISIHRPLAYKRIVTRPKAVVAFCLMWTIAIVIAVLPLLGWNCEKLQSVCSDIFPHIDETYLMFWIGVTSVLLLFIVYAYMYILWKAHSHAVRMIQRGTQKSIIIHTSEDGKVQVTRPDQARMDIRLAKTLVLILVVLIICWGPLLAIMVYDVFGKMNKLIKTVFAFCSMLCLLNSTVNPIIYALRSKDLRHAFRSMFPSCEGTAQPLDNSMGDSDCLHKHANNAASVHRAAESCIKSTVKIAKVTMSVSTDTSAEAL
Outline: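 Membranes expressing hCB1 or hCB2 in 50 mM Tris-HCl, 2.5 mM EDTA, 5 mM MgCl2, 0.5% BSA, pH 7.4, incubated with compound and 0.5 nM [3H]CP55,940 for 90 min at 30 °C. Nonspecific binding with 10 µM […]; filtered and counted. Screening at 10 µM; two experiments in triplicate.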

[7] = molecular target: T4, Fatty-acid amide hydrolase 1 (Mus musculus) (UniProt O08914); experiment: Inhibition of FAAH in mouse brain membrane up to 30 uM preincubated for 25 mins followed by TAMRA-FP labeling addition and measured after 5 mins by competitive ABPP based analysis; type: cell membranes; settings: dose microM <=30, time 30.0 min; outline: as §3
T4 sequence (whole entry): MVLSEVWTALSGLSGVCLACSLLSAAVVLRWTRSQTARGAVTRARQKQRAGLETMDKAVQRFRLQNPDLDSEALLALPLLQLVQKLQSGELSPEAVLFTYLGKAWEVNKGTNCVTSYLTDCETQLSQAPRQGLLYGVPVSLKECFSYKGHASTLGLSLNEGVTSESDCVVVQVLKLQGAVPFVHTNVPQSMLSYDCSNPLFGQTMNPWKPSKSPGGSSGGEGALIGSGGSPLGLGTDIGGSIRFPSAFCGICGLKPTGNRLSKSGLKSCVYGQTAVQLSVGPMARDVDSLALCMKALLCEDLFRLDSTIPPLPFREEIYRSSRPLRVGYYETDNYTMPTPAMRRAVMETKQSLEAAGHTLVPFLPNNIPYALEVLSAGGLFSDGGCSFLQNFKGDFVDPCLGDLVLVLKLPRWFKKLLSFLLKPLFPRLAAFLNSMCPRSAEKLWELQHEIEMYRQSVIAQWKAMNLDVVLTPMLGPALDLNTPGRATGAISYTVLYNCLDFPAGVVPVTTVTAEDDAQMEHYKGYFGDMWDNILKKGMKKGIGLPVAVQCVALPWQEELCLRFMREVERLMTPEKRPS

SMILES: O=C(c1ccc(Sc2ccccc2)cc1)C1CCN(C(=O)c2cc(O)c(F)cc2F)CC1
- IC50 [1]: 0.568 µM
- IC50 [2]: > 100 µM
- IC50 [3]: 42 µM
- IC50 [4]: > 10 µM
- inhibition [5]: inactive
- IC50 [6]: > 10 µM
- inhibition [7]: inactive

SMILES: O=C(c1ccc(Cc2ccccc2)cc1)C1CCN(C(=O)c2cc(O)c(F)cc2F)CC1
- IC50 [1]: 1.23 µM
- IC50 [2]: > 100 µM
- IC50 [3]: 44 µM
- IC50 [4]: > 10 µM
- inhibition [5]: inactive
- IC50 [6]: > 10 µM
- inhibition [7]: inactive

SMILES: O=C(c1ccc(Cc2ccccc2)cc1)C1CCN(C(=O)c2cc(O)ccc2F)CC1
- IC50 [1]: 0.844 µM
- IC50 [2]: 20.7 µM
- IC50 [3]: 70 µM
- IC50 [4]: > 10 µM
- inhibition [5]: inactive
- IC50 [6]: > 10 µM
- inhibition [7]: inactive

SMILES: O=C(c1ccc(Sc2ccccc2)cc1)C1CCN(C(=O)c2cc(O)ccc2F)CC1
- IC50 [1]: 0.868 µM
- IC50 [2]: > 100 µM
- IC50 [3]: 34 µM
- IC50 [4]: > 10 µM
- inhibition [5]: inactive
- IC50 [6]: > 10 µM
- inhibition [7]: inactive
